# From PubChem
# In the library only some 3.2% were active in any assay of this set; here they are far more common.
# mABHD4 FP – ABHD4 inhibitors, primary screen, biochemical, fluorescence polarization, mouse. hit rate 0.54% among 370,000. AID 720543, 2013. purified mABHD4, FP-Rh probe fluorescence polarization. inhibition, % at 8.92 µM. (Lyso)-N-acylphosphatidylethanolamine lipase (Mus musculus), Q8VD66;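 active = inhibition exceeding the mean over every tested compound plus 3 SD, cut at about 30% in these data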
#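 Test system: mABHD4 protein; Read-out basis: % inhibition; Incubation: 45 min + 60 min at 25 °C; Repeats: single replicate; Technique: fluorescence polarization with parallel and perpendicular emission, 525/598 nm; Compound: 8.92 µM, single dose; Benchmarks: full inhibition S159A mutant plus DMSO, zero as sample-well median.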
# LEDGF integ inh – blockers of LEDGF/p75-dependent integrase strand transfer – biochemical, TR-FRET, high throughput, primary screen; HIV-1 integrase (with human LEDGF/p75); TR-FRET IN-LEDGF/p75 DNA integration, Eu/Cy5; inhibition, % at 3.7 µM; hit rate 0.64% among 370,000;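 active = inhibition above the screen-wide mean plus 3 SD, cut at about 13% in these data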;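 also: signal is the Cy5 over europium emission ratio at 671 and 618 nm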
# PRMT1 inh – PRMT1 methyltransferase inhibitors, primary screen, biochemical, fluorescence polarization; Protein arginine N-methyltransferase 1 (Homo sapiens), Q99873; recombinant PRMT1, activity-based probe fluorescence polarization; inhibition, % at 2.79 µM; hit rate 1.3% among 370,000; AID 652257, 2013;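 active = inhibition above about 21% made by adding two undisclosed values, limit read from the data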
# HTRA1 inh – HTRA1 serine protease inhibitors, primary screen, biochemical, fluorescence polarization, HTS; recombinant HTRA1, FP-rhodamine activity-based probe; AID 504803, 2011; inhibition, % at 5.96 µM; hit rate 0.5% among 340,000; in the data active = inhibition above about 36%
# DAGLB inhibitor – DAGLB lipase inhibitors, primary screen, biochemical, fluorescence, HTS; hit rate 0.059% among 340,000; inhibition, % at 5.17 µM; Diacylglycerol lipase-beta (Homo sapiens), Q8NCG7; AID 504411, 2011; HEK293T DAGLB membrane lysate, EnzChek fluorogenic substrate; in the data active = inhibition above about 34%
# Target sequence (Q8NCG7 whole entry, looked up): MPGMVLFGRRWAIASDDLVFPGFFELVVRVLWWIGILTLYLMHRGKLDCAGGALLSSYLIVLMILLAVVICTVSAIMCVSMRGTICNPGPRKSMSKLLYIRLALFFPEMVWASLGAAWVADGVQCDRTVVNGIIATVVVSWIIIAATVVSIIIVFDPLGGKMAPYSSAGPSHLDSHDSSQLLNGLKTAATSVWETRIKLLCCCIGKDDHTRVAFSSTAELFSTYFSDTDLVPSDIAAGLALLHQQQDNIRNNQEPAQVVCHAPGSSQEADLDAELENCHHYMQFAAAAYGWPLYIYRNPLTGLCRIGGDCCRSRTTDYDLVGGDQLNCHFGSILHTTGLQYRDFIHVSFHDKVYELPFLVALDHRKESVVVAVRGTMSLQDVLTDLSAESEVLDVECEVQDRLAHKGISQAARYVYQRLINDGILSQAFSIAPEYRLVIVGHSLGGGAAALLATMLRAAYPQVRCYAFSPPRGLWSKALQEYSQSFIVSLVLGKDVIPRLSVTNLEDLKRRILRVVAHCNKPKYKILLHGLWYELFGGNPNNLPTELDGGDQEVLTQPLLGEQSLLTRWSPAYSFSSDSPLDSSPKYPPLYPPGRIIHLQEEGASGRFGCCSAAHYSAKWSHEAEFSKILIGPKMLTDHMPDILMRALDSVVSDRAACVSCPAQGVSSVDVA
# rCAG binder – binders of r(CAG) RNA repeats, primary screen, biochemical, fluorescence. inhibition, % at 3 µM. r(CAG) RNA repeat, TO-PRO-1 dye displacement fluorescence. hit rate 1.3% among 370,000. AID 651821, 2012;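 active = inhibition above the plate cutoff, the mean of all test compounds on that plate plus 3 SD, cut at about 35% in these data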;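 also: higher means more dye released from RNA so lower well fluorescence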
# ABHD4 confirm – ABHD4 inhibitors, retest, confirmation, biochemical, fluorescence polarization, mouse; shares compounds with mABHD4 FP; purified mABHD4, FP-Rh probe fluorescence polarization; inhibition, % at 8.92 µM; hit rate 55% among 1,800;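 active = mean inhibition across replicates above the hit cutoff set in the primary screen, cut at about 30% in these data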
# Numbers stand for hits; - = inactive; . = no result given.
SMILES,mABHD4 FP,LEDGF integ inh,PRMT1 inh,HTRA1 inh,DAGLB inhibitor,rCAG binder,ABHD4 confirm
COC(=O)c1c(C)oc2c1cc(NS(=O)(=O)c1ccc(C(=O)O)cc1)c1ccccc12,34,-,-,-,-,-,-
CCOC(=O)c1c(CSc2ccccc2)n(C)c2cc(Br)c(O)c(CN(C)C)c12,39,-,-,-,-,-,-
C/C(=N\NC(=O)c1cc(C)nc2ccccc12)c1ccco1,-,-,-,-,-,-,.
CCOC(=O)C1=NNC2C(=O)N(CC)C(=O)C12 (configuration not stated),-,-,-,-,-,-,.
Cc1nc2nc(C)n(CCN3CCOCC3)c(=O)c2c(-c2cccc([N+](=O)[O-])c2)c1C(=O)CCCCCCCCCCN1CCC(c2ccccc2)(c2ccccc2)CC1,30.1,-,-,-,-,-,39.1
CC(C)(C)OC(=O)N1Cc2ccccc2C[C@H]1C(=O)NCC(=O)NC1CCCC1,-,-,-,-,-,-,.
CCOC(=O)c1c(CSc2ccsc2)n(C)c2cc(Br)c(O)c(CN(C)C)c12,30,-,-,-,-,-,-
CCc1cc2c(=O)c(-c3nc4ccccc4n3C)c(COCC(=O)O)oc2cc1O,-,-,-,-,-,-,.
Clc1ccc(-c2nc3ccc(Cl)cn3c2Cc2cccc(Cl)c2)cc1,-,-,-,.,.,-,.
CCOC(=O)c1c(CSc2ccc(C)cc2)n(C)c2cc(Br)c(O)c(CN(C)C)c12,40,-,-,-,-,-,-
CCOc1ccccc1C1C(C#N)=C(N)Oc2cc(N)ccc21 (configuration not stated),30.7,-,-,-,-,-,-
Cc1ccc(CNc2nc(NCc3ccccc3)nc3ccsc23)c(C)c1,35,-,-,.,.,-,47
COc1ccc(S(=O)(=O)N2CCCCCC2)cc1C(=O)N(CC(C)C)C1CCS(=O)(=O)C1 (configuration not stated),-,-,-,-,-,-,.
CCOC(=O)C1=C(C)N=C2c3ccccc3C(=O)C2C1c1ccccc1 (configuration not stated),33.9,-,-,-,-,-,37.2
NS(=O)(=O)c1ccc(CCNC(=O)CN2C(=O)NC(c3ccccc3)(c3ccccc3)C2=O)cc1,49.1,-,-,-,-,-,-
COc1ccccc1CNc1nc(NCCOc2ccccc2)c2sccc2n1,37,-,-,.,.,-,40
Cn1c(=O)cc2c3c(c(N4CCCCC4)ccc31)C(=O)c1ccccc1-2,104,-,-,.,.,-,100
Clc1cccc(CN2CCCCCC2)c1Cl,-,-,-,-,-,-,.
COc1ccccc1-c1nc2ccccc2nc1-c1ccccc1,-,-,-,-,-,-,.
O=C(NN=Cc1cccc(O)c1O)c1ccccc1,39,-,-,.,.,-,-
O=C(COc1ccc2c(-c3ccccc3)cc(=O)oc2c1)NCC1CCC(C(=O)O)CC1 (configuration not stated),39.9,-,-,-,-,-,42.3
CNS(=O)(=O)c1ccc(NC(=O)c2csc(C)c2)cc1,-,-,-,-,-,-,.
C=CCN(CC=C)CCOc1cccc(Oc2ccccc2)c1,-,-,-,-,-,-,.
CCOc1ccc(CN(C)CC(=O)Nc2cccc(C)c2)cc1OC,-,-,-,-,-,-,.
Cc1ccc2nc(N3C(=O)C(O)=C(C(=O)c4ccc(C)o4)C3c3ccco3)sc2c1 (configuration not stated),-,-,-,-,-,-,.
Cc1cc(C)cc(NC(=O)CSc2nc3c(c(=O)n2C)SC(C)C3)c1 (configuration not stated),-,-,-,-,-,-,.
